Tests used:
Assay type in all cases: functional
M14 = test: Anticancer activity against human M14 cells assessed as cell growth promotion at 10^-5 M after 48 hrs by SRB assay relative to control
MOLT-4 = test: Anticancer activity against human MOLT4 cells assessed as cell growth promotion at 10^-5 M after 48 hrs by SRB assay relative to control
SN12C = test: Anticancer activity against human SN12C cells assessed as cell growth promotion at 10^-5 M after 48 hrs by SRB assay relative to control
HCT-116 = test: Anticancer activity against human HCT116 cells assessed as cell growth promotion at 10^-5 M after 48 hrs by SRB assay relative to control
MDA-MB-435 = test: Anticancer activity against human MDA-MB-435 cells assessed as cell growth promotion at 10^-5 M after 48 hrs by SRB assay relative to control
SK-MEL-28 = test: Anticancer activity against human SK-MEL-28 cells assessed as cell growth promotion at 10^-5 M after 48 hrs by SRB assay relative to control
RXF 393 = test: Anticancer activity against human RXF393 cells assessed as cell growth promotion at 10^-5 M after 48 hrs by SRB assay relative to control
T47D = test: Anticancer activity against human T47D cells assessed as cell growth promotion at 10^-5 M after 48 hrs by SRB assay relative to control
UO-31 = test: Anticancer activity against human UO31 cells assessed as cell growth promotion at 10^-5 M after 48 hrs by SRB assay relative to control
UACC-257 = test: Anticancer activity against human UACC257 cells assessed as cell growth promotion at 10^-5 M after 48 hrs by SRB assay relative to control
K562 = test: Anticancer activity against human K562 cells assessed as cell growth promotion at 10^-5 M after 48 hrs by SRB assay relative to control
NCI-H23 = test: Anticancer activity against human NCI-H23 cells assessed as cell growth promotion at 10^-5 M after 48 hrs by SRB assay relative to control
HL-60(TB) = test: Anticancer activity against human HL-60(TB) cells assessed as cell growth promotion at 10^-5 M after 48 hrs by SRB assay relative to control
Summary of the method: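 NCI-60 single-dose screen: compound at 10^-5 M, 48 h at 37 °C, 5% CO2; cells grown in RPMI 1640 with 5% FBS and 2 mM L-glutamine, pre-incubated 24 h before dosing. Adherent cells fixed with cold TCA; endpoint is sulforhodamine B protein staining. Percent growth of treated cells is reported relative to untreated control.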

NCI-H226 = test: Anticancer activity against human NCI-H226 cells assessed as cell growth promotion at 10^-5 M after 48 hrs by SRB assay relative to control
HT-29 = test: Anticancer activity against human HT-29 cells assessed as cell growth promotion at 10^-5 M after 48 hrs by SRB assay relative to control
U-251 = test: Anticancer activity against human U251 cells assessed as cell growth promotion at 10^-5 M after 48 hrs by SRB assay relative to control
ACHN = test: Anticancer activity against human ACHN cells assessed as cell growth promotion at 10^-5 M after 48 hrs by SRB assay relative to control
HOP-62 = test: Anticancer activity against human HOP62 cells assessed as cell growth promotion at 10^-5 M after 48 hrs by SRB assay relative to control
DU-145 = test: Anticancer activity against human DU145 cells assessed as cell growth promotion at 10^-5 M after 48 hrs by SRB assay relative to control
SW-620 = test: Anticancer activity against human SW620 cells assessed as cell growth promotion at 10^-5 M after 48 hrs by SRB assay relative to control
MDA-MB-468 = test: Anticancer activity against human MDA-MB-468 cells assessed as cell growth promotion at 10^-5 M after 48 hrs by SRB assay relative to control
HCC 2998 = test: Anticancer activity against human HCC2998 cells assessed as cell growth promotion at 10^-5 M after 48 hrs by SRB assay relative to control
SR = test: Anticancer activity against human SR cells assessed as cell growth promotion at 10^-5 M after 48 hrs by SRB assay relative to control
KM12 = test: Anticancer activity against human KM12 cells assessed as cell growth promotion at 10^-5 M after 48 hrs by SRB assay relative to control
[1] = Anticancer activity against human […] cells assessed as cell growth promotion at 10^-5 M after 48 hrs by SRB assay relative to control
HCT-15 = test: Anticancer activity against human HCT15 cells assessed as cell growth promotion at 10^-5 M after 48 hrs by SRB assay relative to control
SK-MEL-5 = test: Anticancer activity against human SK-MEL-5 cells assessed as cell growth promotion at 10^-5 M after 48 hrs by SRB assay relative to control
MCF7 = test: Anticancer activity against human MCF7 cells assessed as cell growth promotion at 10^-5 M after 48 hrs by SRB assay relative to control
IGROV-1 = test: Anticancer activity against human IGROV1 cells assessed as cell growth promotion at 10^-5 M after 48 hrs by SRB assay relative to control
[2] = Anticancer activity against human Hs 578T cells assessed as cell growth promotion at 10^-5 M after 48 hrs by SRB assay relative to control
SF-268 = test: Anticancer activity against human SF268 cells assessed as cell growth promotion at 10^-5 M after 48 hrs by SRB assay relative to control
NCI/ADR-RES = test: Anticancer activity against human NCI/ADR-RES cells assessed as cell growth promotion at 10^-5 M after 48 hrs by SRB assay relative to control
OVCAR-8 = test: Anticancer activity against human OVCAR8 cells assessed as cell growth promotion at 10^-5 M after 48 hrs by SRB assay relative to control
SF-295 = test: Anticancer activity against human SF295 cells assessed as cell growth promotion at 10^-5 M after 48 hrs by SRB assay relative to control
SK-OV-3 = test: Anticancer activity against human SKOV3 cells assessed as cell growth promotion at 10^-5 M after 48 hrs by SRB assay relative to control
SNB-19 = test: Anticancer activity against human SNB19 cells assessed as cell growth promotion at 10^-5 M after 48 hrs by SRB assay relative to control
SF-539 = test: Anticancer activity against human SF539 cells assessed as cell growth promotion at 10^-5 M after 48 hrs by SRB assay relative to control
COLO 205 = test: Anticancer activity against human COLO205 cells assessed as cell growth promotion at 10^-5 M after 48 hrs by SRB assay relative to control

Row | SMILES | Activity (M14) | Activity (MOLT-4) | Activity (SN12C) | Activity (HCT-116) | Activity (MDA-MB-435) | Activity (SK-MEL-28) | Activity (RXF 393) | Activity (T47D) | Activity (UO-31) | Activity (UACC-257) | Activity (K562) | Activity (NCI-H23) | Activity (HL-60(TB)) | Activity (NCI-H226) | Activity (U-251) | Activity (ACHN) | Activity (HOP-62) | Activity (DU-145) | Activity (SW-620) | Activity (MDA-MB-468) | also measured
1 | NS(=O)(=O)c1ccc(NC(=O)c2ccccc2NC(=O)c2ccco2)cc1 | 113.1% | 87.33% | 105% | 109.7% | 107.2% | 107.1% | 113% | 103% | 104% | 100.1% | 95.39% | 110.8% | 93.06% | 114.6% | 99.55% | 101% | 106% | 113% | 101.9% | 106% | Activity (HT-29): 99.28%; Activity (HCC 2998): 103.3%; Activity (SR): 101.4%; Activity (KM12): 108.4%; Activity [1]: 117.5%; Activity (HCT-15): 105.5%; Activity (SK-MEL-5): 108.4%; Activity (MCF7): 95.61%; Activity (IGROV-1): 117%; Activity [2]: 118%; Activity (SF-268): 98.43%; Activity (NCI/ADR-RES): 111%; Activity (OVCAR-8): 103%; Activity (SF-295): 103.8%; Activity (SK-OV-3): 110%; Activity (SNB-19): 110.7%; Activity (SF-539): 86.82%
2 | N#Cc1ccc(/C=C/c2ccc(NC(=O)c3ccccc3NC(=O)c3ccco3)cc2)cc1 | 112% | 99.1% | 104% | 103% | 108% | 113% | 114% | 103% | 84.8% | 103% | 94.72% | 94.62% | 84.98% | 107% | 100% | 104% | 111% | 104% | 106% | 108% | Activity (HCC 2998): 105%; Activity (SR): 109%; Activity (KM12): 107%; Activity [1]: 108%; Activity (HCT-15): 104%; Activity (SK-MEL-5): 103%; Activity (MCF7): 98.4%; Activity (IGROV-1): 110%; Activity [2]: 100%; Activity (SF-268): 104%; Activity (NCI/ADR-RES): 109%; Activity (COLO 205): 124%; Activity (OVCAR-8): 106%; Activity (SF-295): 114%; Activity (SK-OV-3): 111%; Activity (SNB-19): 111%; Activity (SF-539): 102%
3 | C(=C\c1nc2ccccc2nc1SCc1nc2ccccc2[nH]1)/c1ccccc1 | 76.83% | 63.07% | 74.42% | 35.79% | 88.93% | 94.52% | 97.82% | 34.6% | 58.6% | 67.72% | 61.44% | 52.23% | 77.83% | 65.68% | 79.81% | 76.83% | 88.3% | 74.33% | 83.03% | 39.93% | Activity (HCC 2998): 86.35%; Activity (SR): 83.8%; Activity (KM12): 79.7%; Activity [1]: 47.73%; Activity (HCT-15): 96.13%; Activity (SK-MEL-5): 17.4%; Activity (MCF7): 40.3%; Activity (IGROV-1): 87.44%; Activity [2]: 90.1%; Activity (SF-268): 88.12%; Activity (NCI/ADR-RES): 53.22%; Activity (COLO 205): 75.7%; Activity (OVCAR-8): 82.17%; Activity (SF-295): 58.32%; Activity (SK-OV-3): 73.61%; Activity (SNB-19): 82.87%; Activity (SF-539): 97.75%
